According to ChEMBL document CHEMBL1255347, “Multiclonal outbreak of Klebsiella pneumoniae producing extended-spectrum beta-lactamase CTX-M-2 and novel variant CTX-M-59 in a neonatal intensive care unit in Brazil” (2008):
≈ marks a conversion by molar mass, not a printed value.

Columns and labels:
Type in all cases: functional
[1] = test system: Klebsiella pneumoniae; assay: Antimicrobial activity against CTX-M-59 producing Klebsiella pneumoniae with PFGE pulsotype G by Etest
Outline: (§1)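 Clinical K. pneumoniae isolates from a neonatal ICU outbreak near São Paulo were typed by XbaI PFGE using Tenover criteria. Cultures were grown in LB broth at 37°C. Etest MICs followed the manufacturer's instructions, with cefotaxime and ceftazidime each tested with and without clavulanic acid.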

[2] = test system: Klebsiella pneumoniae; assay: Antimicrobial activity against CTX-M-2 producing Klebsiella pneumoniae with PFGE pulsotype I by Etest
[3] = test system: Klebsiella pneumoniae; assay: Antimicrobial activity against CTX-M-2 and TEM-1 producing Klebsiella pneumoniae transconjugants/transformants with PFGE pulsotype F by Etest
Outline: (§2)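 The recipient was E. coli XL1-Blue Rifr NAr. Plasmids moved by broth mating, with transconjugants selected on LB agar containing ampicillin, rifampin and nalidixic acid, each at 50 μg/ml. Where mating failed, alkaline-lysis plasmid extracts were electroporated and selected on ampicillin 50 μg/ml. β-lactam MICs were read by Etest, with and without clavulanic acid.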

[4] = test system: Klebsiella pneumoniae; assay: Antimicrobial activity against CTX-M-59 and TEM-1 producing Klebsiella pneumoniae transconjugants/transformants with PFGE pulsotype E by Etest; outline: as §2
[5] = test system: Klebsiella pneumoniae; assay: Antimicrobial activity against CTX-M-2 producing Klebsiella pneumoniae with PFGE pulsotype H by Etest; outline: as §1
[6] = test system: Klebsiella pneumoniae; assay: Antimicrobial activity against CTX-M-2 and TEM-1 producing Klebsiella pneumoniae transconjugants/transformants with PFGE pulsotype B by Etest; outline: as §2
[7] = test system: Klebsiella pneumoniae; assay: Antimicrobial activity against CTX-M-2 producing Klebsiella pneumoniae with PFGE pulsotype A by Etest; outline: as §1
[8] = test system: Klebsiella pneumoniae; assay: Antimicrobial activity against SHV-5 producing Klebsiella pneumoniae transconjugants/transformants with PFGE pulsotype D by Etest; outline: as §2
[9] = test system: Klebsiella pneumoniae; assay: Antimicrobial activity against CTX-M-2 and TEM-1 producing Klebsiella pneumoniae transconjugants/transformants with PFGE pulsotype A by Etest; outline: as §2
[10] = test system: Klebsiella pneumoniae; assay: Antimicrobial activity against CTX-M-2 and TEM-1 producing Klebsiella pneumoniae transconjugants/transformants with PFGE pulsotype H by Etest; outline: as §2
[11] = test system: Klebsiella pneumoniae; assay: Antimicrobial activity against CTX-M-2 and TEM-1 producing Klebsiella pneumoniae transconjugants/transformants with PFGE pulsotype I by Etest; outline: as §2
[12] = test system: Klebsiella pneumoniae; assay: Antimicrobial activity against CTX-M-2 producing Klebsiella pneumoniae with PFGE pulsotype B by Etest; outline: as §1
[13] = test system: Klebsiella pneumoniae; assay: Antimicrobial activity against CTX-M-2 and TEM-1 producing Klebsiella pneumoniae transconjugants/transformants with PFGE pulsotype J by Etest; outline: as §2
[14] = test system: Klebsiella pneumoniae; assay: Antimicrobial activity against SHV-5 producing Klebsiella pneumoniae with PFGE pulsotype D by Etest; outline: as §1
[15] = test system: Klebsiella pneumoniae; assay: Antimicrobial activity against CTX-M-59 producing Klebsiella pneumoniae with PFGE pulsotype C by Etest
[16] = test system: Klebsiella pneumoniae; assay: Antimicrobial activity against CTX-M-59 and TEM-1 producing Klebsiella pneumoniae transconjugants/transformants with PFGE pulsotype G by Etest; outline: as §2
[17] = test system: Klebsiella pneumoniae; assay: Antimicrobial activity against CTX-M-59 producing Klebsiella pneumoniae with PFGE pulsotype E by Etest
[18] = test system: Klebsiella pneumoniae; assay: Antimicrobial activity against CTX-M-2 producing Klebsiella pneumoniae with PFGE pulsotype F by Etest
[19] = test system: Klebsiella pneumoniae; assay: Antimicrobial activity against CTX-M-2 producing Klebsiella pneumoniae with PFGE pulsotype J by Etest
[20] = test system: Klebsiella pneumoniae; assay: Antimicrobial activity against CTX-M-59 and TEM-1 producing Klebsiella pneumoniae transconjugants/transformants with PFGE pulsotype C by Etest; outline: as §2
[21] = test system: Escherichia coli; assay: Antimicrobial activity against Escherichia coli str. K-12 substr. DH10B harboring plasmid CTX-M-2; conditions: K-12 DH10B
Outline: (§3)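 blaCTX-M PCR products were cut with XbaI/BamHI and cloned into pBC-SK(−), then electroporated into E. coli DH10B. Transformants were selected on LB agar with ampicillin 50 μg/ml and chloramphenicol 30 μg/ml, and sequences were confirmed. These clones were used for β-lactam MICs, with and without clavulanic acid.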

[22] = test system: Escherichia coli; assay: Antimicrobial activity against Escherichia coli str. K-12 substr. DH10B harboring plasmid CTX-M-59; conditions: K-12 DH10B; outline: as §3

## C[C@@H](O)[C@H]1C(=O)N2C(C(=O)O)=C(S[C@@H]3CN[C@H](C(=O)Nc4cccc(C(=O)O)c4)C3)[C@H](C)[C@H]12
[1]
  MIC: 1.5 µg/mL (≈ 3.15 µM)
[2]
  MIC: 1 µg/mL (≈ 2.1 µM)
[3]
  MIC: 0.125 µg/mL (≈ 0.263 µM)
[4]
  MIC: 0.094 µg/mL (≈ 0.198 µM)
[5]
  MIC: 2 µg/mL (≈ 4.21 µM)
[6]
  MIC: 0.125 µg/mL (≈ 0.263 µM)
[7]
  MIC: 1.5 µg/mL (≈ 3.15 µM)
[8]
  MIC: 0.012 µg/mL (≈ 0.0252 µM)
[9]
  MIC: 0.125 µg/mL (≈ 0.263 µM)
[10]
  MIC: 0.094 µg/mL (≈ 0.198 µM)
[11]
  MIC: 0.032 µg/mL (≈ 0.0673 µM)
[12]
  MIC: 1 µg/mL (≈ 2.1 µM)
[13]
  MIC: 0.094 µg/mL (≈ 0.198 µM)
[14]
  MIC: 0.094 µg/mL (≈ 0.198 µM)
[15]
  MIC: 1.5 µg/mL (≈ 3.15 µM)
[16]
  MIC: 0.125 µg/mL (≈ 0.263 µM)
[17]
  MIC: 1.5 µg/mL (≈ 3.15 µM)
[18]
  MIC: 1.5 µg/mL (≈ 3.15 µM)
[19]
  MIC: 1.5 µg/mL (≈ 3.15 µM)
[20]
  MIC: 0.064 µg/mL (≈ 0.135 µM)
[21]
  MIC: 0.016 µg/mL (≈ 0.0336 µM)
[22]
  MIC: 0.016 µg/mL (≈ 0.0336 µM)

## CO/N=C(\C(=O)N[C@@H]1C(=O)N2C(C(=O)[O-])=C(C[N+]3(C)CCCC3)CS[C@H]12)c1csc(N)n1
[1]
  MIC: 32 µg/mL (≈ 66.6 µM)
[2]
  MIC: 256 µg/mL (≈ 533 µM)
[5]
  MIC: > 256 µg/mL
[6]
  MIC: 256 µg/mL (≈ 533 µM)
[8]
  MIC: 1.5 µg/mL (≈ 3.12 µM)
[12]
  MIC: 128 µg/mL (≈ 266 µM)
[14]
  MIC: 4 µg/mL (≈ 8.32 µM)
[15]
  MIC: 256 µg/mL (≈ 533 µM)
[18]
  MIC: > 256 µg/mL
[19]
  MIC: 12 µg/mL (≈ 25 µM)
[21]
  MIC: 4 µg/mL (≈ 8.32 µM)
[22]
  MIC: 4 µg/mL (≈ 8.32 µM)

## C[C@H]1[C@H](NC(=O)/C(=N\OC(C)(C)C(=O)O)c2csc(N)n2)C(=O)N1S(=O)(=O)O [AZTREONAM]
[1]
  MIC: 64 µg/mL (≈ 147 µM)
[2]
  MIC: 24 µg/mL (≈ 55.1 µM)
[3]
  MIC: > 256 µg/mL
[4]
  MIC: 48 µg/mL (≈ 110 µM)
[5]
  MIC: 48 µg/mL (≈ 110 µM)
[6]
  MIC: 256 µg/mL (≈ 588 µM)
[7]
  MIC: 24 µg/mL (≈ 55.1 µM)
[8]
  MIC: > 256 µg/mL
[9]
  MIC: > 256 µg/mL
[10]
  MIC: > 256 µg/mL
[11]
  MIC: > 256 µg/mL
[12]
  MIC: 48 µg/mL (≈ 110 µM)
[13]
  MIC: > 256 µg/mL
[14]
  MIC: 256 µg/mL (≈ 588 µM)
[15]
  MIC: 32 µg/mL (≈ 73.5 µM)
[16]
  MIC: > 256 µg/mL
[17]
  MIC: 32 µg/mL (≈ 73.5 µM)
[18]
  MIC: 256 µg/mL (≈ 588 µM)
[19]
  MIC: 128 µg/mL (≈ 294 µM)
[20]
  MIC: > 256 µg/mL
[21]
  MIC: 12 µg/mL (≈ 27.6 µM)
[22]
  MIC: 12 µg/mL (≈ 27.6 µM)
